Rows were chosen to be rich in hits. Some 1.8% of all compounds tested hit in one or more screens of this group.
M4 antag = antagonists of human muscarinic M4 receptor (CHRM4). 360,000 tested, 0.73% active. AID 624125. inhibition, % at 3 µM. P08173. CHO-hM4 cells, ACh EC80, Fluo-8 calcium fluorescence;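 active = inhibition above its plate's cutoff, the mean inhibition of sample wells plus 3 SD, cut at about 27% in these data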;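 also: 0% = acetylcholine EC80 with DMSO and 100% = DMSO without agonist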
Target sequence (P08173 whole entry, looked up): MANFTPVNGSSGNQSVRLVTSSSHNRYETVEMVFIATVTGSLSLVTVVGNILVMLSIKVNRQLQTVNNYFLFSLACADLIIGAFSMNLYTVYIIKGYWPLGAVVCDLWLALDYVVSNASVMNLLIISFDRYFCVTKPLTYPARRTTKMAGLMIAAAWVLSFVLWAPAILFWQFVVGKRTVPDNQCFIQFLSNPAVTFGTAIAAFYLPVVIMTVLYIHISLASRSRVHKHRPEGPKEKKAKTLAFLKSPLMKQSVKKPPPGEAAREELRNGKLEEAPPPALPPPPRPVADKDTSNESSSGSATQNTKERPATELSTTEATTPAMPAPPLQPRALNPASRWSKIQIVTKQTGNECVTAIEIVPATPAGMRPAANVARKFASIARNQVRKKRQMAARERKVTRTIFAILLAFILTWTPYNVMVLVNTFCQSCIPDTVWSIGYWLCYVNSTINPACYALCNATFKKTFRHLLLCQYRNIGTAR
M5 ag = CHRM5 agonism in calcium assay | P08912 | 360,000 tested, 0.19% active | CHO-K1 hM5 cells, Fluo-8 calcium fluorescence; 0% DMSO wells, 100% maximal acetylcholine response | activation, % at 3 µM;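 active = activation above the run's mean over test compounds plus 3 SD, cut at about 23% in these data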;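 also: signal is peak over basal fluorescence ratio across the kinetic read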
M5 antag = CHRM5 antagonism in calcium assay. CHO-hM5 cells, Fluo-8 calcium fluorescence, ACh EC80. 360,000 tested, 0.59% active. P08912. inhibition, % at 3 µM;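 active = inhibition above a per-plate cutoff, the mean of that plate's test compounds plus 3 SD, cut at about 27% in these data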;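 also: 0% = acetylcholine EC80 with DMSO and 100% = DMSO without agonist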
M4 ag = agonists of human muscarinic M4 receptor (CHRM4); P08173; CHO-K1 hM4/Gqi5, Fluo-8 calcium fluorescence; vehicle 0%, full acetylcholine response 100%; activation, % at 3 µM; 360,000 tested, 0.14% active;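 active = activation above the run mean over all test wells plus 3 SD, cut at about 32% in these data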;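 also: peak over basal fluorescence ratio per well then scaled between controls; 0% = DMSO wells and 100% = acetylcholine at EC100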
CHRM5 PAM = potentiates acetylcholine response at human M5 receptor. P08912. CHO-K1 hM5, Fluo-8 calcium, ACh EC20 PAM; 0% = ACh EC20, 100% = ACh EC100. activation, % at 3 µM. 360,000 tested, 0.3% active. AID 624038;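 active = activation above the run cutoff, the mean activation of all test compounds plus 3 SD, cut at about 18% in these data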
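Assay system – human M5 receptor in CHO-K1 cells · Read-out – % activation, ACh-normalized · Technique – Fluo-8 calcium fluorescence · Dosing – single-point, 3 µM nominal · Incubation – Fluo-8 loading 80 min at 37 °C plus 30 min room temperature · Repeats – singlicate, one well per test compound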
CHRM4 PAM = positive allosteric modulators of human muscarinic M4 receptor | P08173 | CHO-K1 hM4/Gqi5, Fluo-8 calcium fluorescence, ACh EC20; 0% = ACh EC20, 100% = maximal ACh | activation, % at 3 µM | 360,000 tested, 0.4% active;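 active = activation above its plate's cutoff, the mean activation of sample wells plus 3 SD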
The depositor's hits bear a star.

SMILES | M4 antag | M5 ag | M5 antag | M4 ag | CHRM5 PAM | CHRM4 PAM
COc1ccc(C(C)=O)cc1Cn1cnc2c(cnn2C)c1=O | 8 | 3 | -1 | 0 | 8 | -9
Cc1cccc(NC(=O)CCSc2ccccc2)c1C | 1 | -4 | 0 | -1 | 4 | -5
CSc1nncc(-c2ccc(F)c(F)c2)n1 | 8 | 0 | 6 | 0 | 0 | -4
NS(=O)(=O)c1c(Sc2ccccc2C(=O)O)ccc2ccccc12 | -13 | 4 | 0 | 2 | 1 | 6
CCNC(=O)c1cc2c(c(-c3cccc(-c4cc5ccccc5o4)c3)n1)[C@H](CCO)N(C(=O)NC(C)C)C2 | 29* | 0 | 26 | 15 | -21 | -9
Cc1nc2ccc(C(=O)N3c4ccccc4N=C(c4ccc(C(F)(F)F)cc4)C3C(=O)NC(C)(C)C)cc2[nH]1 (centres undefined) | -12 | -4 | 7 | 0 | -4 | 15
CC(C)Nc1nc(-c2ccccc2CO)c2sccc2n1 | -24 | -2 | -3 | 2 | -3 | 2
O=C(CN1C(=O)C2CCCCC2C1=O)Nc1nc2ccc(F)cc2s1 (centres undefined) | 0 | 6 | 5 | 6 | -11 | 6
CN(C)S(=O)(=O)c1ccc(C(=O)OCC(=O)Nc2cccnc2Cl)cc1 | -9 | 5 | 13 | 3 | 2 | 6
Cc1ccc(C(=O)OCC(=O)Nc2ccc3c(c2)OCO3)o1 | -1 | -6 | -7 | 1 | 20* | 9
Cc1cc(/C=N/n2cnnc2)c(C)n1-c1ccc(OCc2ccc(Cl)cc2Cl)cc1 | 47* | -5 | 37* | 3 | -15 | -12
Cc1[nH]c2ccccc2c1/C=N/NC(=O)c1cc(-c2ccncc2)nc2ccccc12 | 1 | 1 | 24 | 13 | 31* | -6
CN1c2ccccc2-c2nc3ccccc3n2C1c1cccs1 (centres undefined) | -10 | -4 | 9 | -2 | 18* | 7
NC(=O)c1cccc(-c2coc3c(C(=O)NCCc4ccccc4)cccc23)c1 | -15 | 2 | 7 | 15 | -12 | -8
Oc1ccccc1/C=N/Nc1nc2ccccc2o1 | -17 | -4 | -5 | 2 | -4 | -5
Cc1cccc(N2CCN(C(=O)CCn3c(=S)[nH]c4cc5c(cc4c3=O)OCO5)CC2C)c1 (centres undefined) | 40* | 4 | -2 | 6 | -6 | 31*
CC1CCN(CC[C@H]2CCCN2S(=O)(=O)c2cccc(O)c2)CC1 | 51* | -1 | 1 | 1 | -9 | -16
Cc1cccc(C(=O)Nc2ccc(C(=O)/C=C/c3cccnc3)cc2)c1 | -8 | 0 | 4 | 9 | -8 | -2
Cc1ccc(S(=O)(=O)c2nc(-c3ccco3)oc2SC(C)C)cc1 | -3 | -1 | 8 | -1 | -2 | 1
OC(c1ccc(F)c(F)c1)c1nc(-c2ccccc2)cs1 (centres undefined) | -1 | 0 | -1 | 1 | -2 | 2
Cc1[nH]c2ccc3c(ncn3CCC#N)c2c1C | 31* | 2 | 8 | 1 | 2 | 14
OCCC1CN(Cc2nc(-c3ccccc3)cs2)CCN1Cc1ccc(F)cc1 (centres undefined) | 1 | 3 | 9 | 10 | -5 | -1
COc1ccc(C)cc1NC(=O)CCN1CC(C)OC(C)C1 (centres undefined) | -7 | -1 | 0 | 2 | 12 | 20*
O=C(NNC(=O)c1ccc(S(=O)(=O)N2CCCC2)cc1)c1ccc(Br)cc1 | -5 | 0 | -7 | 3 | 1 | 2
Cc1ccc(/C=N/N2CCN(Cc3ccc(Cl)cc3)CC2)o1 | 31* | -2 | 6 | 5 | -3 | -2
Cc1ccc(Nc2nc3ccccc3nc2Nc2c(C)n(C)n(-c3ccccc3)c2=O)cc1 | -5 | 3 | -11 | 1 | 23* | 12

Screens from PubChem BioAssay.
